From ChEMBL document CHEMBL2010749, “Cytotoxic phloroglucinols from the leaves of Myrtus communis” (J Nat Prod, 2012)
In brackets after ≈: the same amount, converted by molar mass.

Columns and labels:
[1] = Selectivity ratio of IC50 for human CRL7065 to MIC for Staphylococcus aureus ATCC 25923; assay type: functional
[2] = test system: Staphylococcus aureus; test: Antibacterial activity against Staphylococcus aureus ATCC 25923 after 20 hrs by doubling dilution method; assay type: functional; conditions: ATCC 25923, 20 h
How it was run: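 Broth doubling-dilution in 96-well format: overnight nutrient-broth cultures (37 °C) adjusted to about 10^5 cells/mL; compound stocks in EtOH diluted 2-fold across wells in culture suspension. After 20 h at 37 °C in moist atmosphere, thiazolyl blue tetrazolium added, 4 h further incubation; living bacteria seen as violet turbid wells; MIC read as lowest inhibitory concentration.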

[3] = test system: HepG2; test: Cytotoxicity against human HepG2 cells after 96 hrs; assay type: functional, cell-based; conditions: HepG2, 96 h
[4] = test system: DU-145; test: Cytotoxicity against human DU145 cells after 96 hrs; assay type: functional, cell-based; conditions: DU-145, 96 h
[5] = test system: MT4; test: Cytotoxicity against human MT4 cells after 96 hrs; assay type: functional, cell-based; conditions: MT4, 96 h

With `CC(C)C(=O)c1c(O)c([C@H](C2=C(O)C(C)(C)C(=O)C(C)(C)C2=O)C(C)C)c2c3c1OC(C)(C)C[C@H]3[C@H]1C(C)(C)C(=O)C(C)(C)[C@@]1(O)O2` (relative stereo) the Ratio [1] was 35, the MIC [2] was 0.38 µM (≈ 0.248 µg/mL) and the IC50 [3] was 4 µM. For the same compound, the IC50 [4] was 3000 nM and the IC50 [5] was 2.1 µM.

Compound `C=C1CC[C@]2(C)OC3=C(C(=O)C(C)(C)C(=O)C3(C)C)[C@@H](C(C)C)[C@@H]2[C@H]1C1CCCC1(C)C` (relative stereo) has an MIC [2] greater than 560 µM and an IC50 [5] greater than 100 µM.

For `CC(C)[C@@H]1C[C@@]2(CC[C@]3(C(C)C)C[C@H]23)OC2=C1C(=O)C(C)(C)C(=O)C2(C)C` (relative stereo), the MIC [2] was greater than 560 µM and the IC50 [5] was 41.4 µM.

`CC[C@@]1(O)C(=O)OCc2c1cc1n(c2=O)Cc2cc3ccccc3nc2-1` [CAMPTOTHECIN] gave an IC50 [3] of 0.02 µM and an IC50 [4] of 15 nM.

`O=C(N[C@H](CO)[C@H](O)c1ccc([N+](=O)[O-])cc1)C(Cl)Cl` [CHLORAMPHENICOL] gave an MIC [2] of 4 µM (≈ 1.29 µg/mL).

`COc1cc([C@@H]2c3cc4c(cc3[C@@H](O[C@@H]3O[C@@H]5CO[C@@H](C)O[C@H]5[C@H](O)[C@H]3O)[C@H]3COC(=O)[C@H]23)OCO4)cc(OC)c1O` [ETOPOSIDE] showed an IC50 [3] of 4 µM, an IC50 [4] of 3000 nM and an IC50 [5] of 0.09 µM.

With `CC(C)C(=O)c1c(O)c([C@H](C2=C(O)C(C)(C)C(=O)C(C)(C)C2=O)C(C)C)c(O)c([C@H](C2=C(O)C(C)(C)C(=O)C(C)(C)C2=O)C(C)C)c1O` [MYRTUCOMMULONE A] the MIC [2] was 2.2 µM (≈ 1.47 µg/mL), the IC50 [3] was 6 µM and the IC50 [4] was 5000 nM. It also gave an IC50 [5] of 4.7 µM.
